In ChEMBL document CHEMBL4196059, “Design, synthesis, and biological evaluation of stable β6.3-Helices: Discovery of non-hemolytic antibacterial peptides” (Eur J Med Chem, 2018):
Active and inactive are the calls of the source. The rule behind the calls is not given here.

How the values were obtained:
[1] = system: Lipid bilayer; assay: Induction of pore formation in POPC vesicles at 20 uM after 3 hrs by carboxyfluorescein dye leakage assay; conditions: in the assay text read “after 3 mins” for “after 3 hrs”
Method in brief: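 POPC or DOPC liposomes were hydrated in 10 mM HEPES, 100 mM KCl, pH 7.4, containing 50 mM carboxyfluorescein. Size was checked by dynamic light scattering, and vesicles were used at 2.2×10^10 per mL. Peptide at 20 μM was equilibrated with vesicles for 3 min, and dye leakage was measured.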

[2] = system: Staphylococcus aureus; assay: Growth inhibition of methicillin-resistant Staphylococcus aureus ATCC 43300 at 32 ug/ml after 18 hrs; assay type: functional; conditions: ATCC 43300, 18 h, read-out: GI
Method in brief: (§1)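 Mid-log cultures in cation-adjusted Mueller Hinton broth were added at 5×10^5 CFU/mL to wells at a final compound concentration of 32 μg/mL. Plates stood at 37 °C for 18 h. Growth was read by OD600, and % inhibition was computed against media-only and untreated-bacteria controls.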

[3] = system: Escherichia coli; assay: Growth inhibition of Escherichia coli ATCC 25922 at 32 ug/ml after 18 hrs; assay type: functional; conditions: ATCC 25922, 18 h, read-out: GI
Method in brief: (§2)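 Mid-log cultures were prepared as above and seeded at 5×10^5 CFU/mL with compound at a final 32 μg/mL, then held static at 37 °C for 18 h. Growth was read as OD600. Percent inhibition was calculated against media-only and bacteria-only controls on the same plate.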

[4] = system: Klebsiella pneumoniae; assay: Growth inhibition of multidrug-resistant Klebsiella pneumoniae ATCC 700603 at 32 ug/ml after 18 hrs; assay type: functional; conditions: ATCC 700603, 18 h, read-out: GI; method in brief: as §1
[5] = system: Pseudomonas aeruginosa; assay: Growth inhibition of Pseudomonas aeruginosa ATCC 27853 at 32 ug/ml after 18 hrs; assay type: functional; conditions: ATCC 27853, 18 h, read-out: GI; method in brief: as §2
[6] = system: Acinetobacter baumannii; assay: Growth inhibition of Acinetobacter baumannii ATCC 19606 at 32 ug/ml after 18 hrs; assay type: functional; conditions: ATCC 19606 = CIP 70.34 = JCM 6841, 18 h, read-out: GI; method in brief: as §2
[7] = system: Cryptococcus neoformans; assay: Growth inhibition of Cryptococcus neoformans H99 ATCC 208821 at 32 ug/ml after 24 hrs by resazurin dye-based microspectrophotometric assay; assay type: functional; conditions: var. grubii H99 ATCC 208821, 24 h, read-out: GI
Method in brief: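 Yeasts were grown 3 days on YPD agar at 30 °C, suspended from five colonies and diluted in YNB broth to a final 2.5×10^3 CFU/mL. Compound at a final 32 μg/mL; incubated 24 h at 35 °C without shaking. C. albicans was read at OD530. C. neoformans was read as OD600–570 after resazurin (0.001% final) and a further 2 h at 35 °C. Fluconazole was the standard.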

[8] = system: Candida albicans; assay: Growth inhibition of Candida albicans ATCC 90028 at 32 ug/ml after 24 hrs by OD530 light-scattering microspectrophotometric method; conditions: ATCC 90028, 24 h, read-out: GI
[9] = Hemolytic activity against human RBC at 50 uM after 1 hr by Drabkin's assay relative to control; assay type: ADME, cell-based, Erythrocyte; conditions: human red blood cells (erythrocytes), read-out: Activity
[10] = Hemolytic activity against human RBC at 25 uM after 1 hr by Drabkin's assay relative to control; assay type: ADME, cell-based, Erythrocyte; conditions: human red blood cells (erythrocytes), read-out: Activity
[11] = Hemolytic activity against human RBC at 12.5 uM after 1 hr by Drabkin's assay relative to control; assay type: ADME, cell-based, Erythrocyte; conditions: human red blood cells (erythrocytes), read-out: Activity
[12] = Hemolytic activity against human RBC at 6.25 uM after 1 hr by Drabkin's assay relative to control; assay type: ADME, cell-based, Erythrocyte; conditions: human red blood cells (erythrocytes), read-out: Activity
[13] = Hemolytic activity against human RBC at 3.125 uM after 1 hr by Drabkin's assay relative to control; assay type: ADME, cell-based, Erythrocyte; conditions: human red blood cells (erythrocytes), read-out: Activity
[14] = Hemolytic activity against human RBC at 1.56 uM after 1 hr by Drabkin's assay relative to control; assay type: ADME, cell-based, Erythrocyte; conditions: human red blood cells (erythrocytes), read-out: Activity
[15] = Hemolytic activity against human RBC at 0.78 uM after 1 hr by Drabkin's assay relative to control; assay type: ADME, cell-based, Erythrocyte; conditions: human red blood cells (erythrocytes), read-out: Activity
[16] = Hemolytic activity against human RBC at 0.39 uM after 1 hr by Drabkin's assay relative to control; assay type: ADME, cell-based, Erythrocyte; conditions: human red blood cells (erythrocytes), read-out: Activity
[17] = Hemolytic activity against human RBC at 100 uM after 1 hr by Drabkin's assay relative to control; assay type: ADME, cell-based, Erythrocyte; conditions: human red blood cells (erythrocytes), read-out: Activity
[18] = system: Erythrocyte; assay: Hemolytic activity against human RBC after 1 hr by Drabkin's assay; assay type: ADME, cell-based

Structure (SMILES)	Activity [1]	inhibition of growth at 32 µg/mL [2]	inhibition of growth at 32 µg/mL [3]	inhibition of growth at 32 µg/mL [4]	inhibition of growth at 32 µg/mL [5]	inhibition of growth at 32 µg/mL [6]	inhibition of growth at 32 µg/mL [7]	inhibition of growth at 32 µg/mL [8]	hemolysis at 1 h, 50 µM [9]	hemolysis at 1 h, 25 µM [10]	hemolysis at 1 h, 12.5 µM [11]	hemolysis at 1 h, 6.25 µM [12]	hemolysis at 1 h, 3.125 µM [13]	hemolysis at 1 h, 1.56 µM [14]	hemolysis at 1 h, 0.78 µM [15]	hemolysis at 1 h, 0.39 µM [16]	hemolysis at 1 h, 100 µM [17]	Activity [18]
CC(C)(C)OC(=O)[C@@H]1CCCN1C(=O)N1CCCN1C(=O)[C@@H]1CCCN1C(=O)N1CCCN1C(=O)[C@@H]1CCCN1C(=O)N1CCCN1C(=O)[C@@H]1CCCN1C(=O)N1CCCN1C(=O)[C@@H]1CCCN1C(=O)N1CCCN1C(=O)[C@@H]1CCCN1C(=O)N1CCCN1C(=O)[C@@H]1CCCN1C(=O)N1CCCN1C(=O)[C@@H]1CCCN1C(=O)N1CCCN1 [listing 1 of 2 here]	inactive																	
O=C([C@@H]1CCCN1C(=O)N1CCCN1C(=O)[C@@H]1CCCN1C(=O)N1CCCN1C(=O)[C@@H]1CCCN1C(=O)N1CCCN1C(=O)[C@@H]1CCCN1C(=O)N1CCCN1C(=O)[C@@H]1CCCN1C(=O)N1CCCN1C(=O)[C@@H]1CCCN1C(=O)N1CCCN1C(=O)[C@@H]1CCCN1C(=O)N1CCCN1C(=O)[C@@H]1CCCN1)N1CCCN1		22.8%	1.9%	1.9%	-6.95%	-4.27%	-2.7%	2.38%										
O=C(OCc1ccccc1)N1CCCN1C(=O)[C@@H]1CCCN1C(=O)N1CCCN1C(=O)[C@@H]1CCCN1C(=O)N1CCCN1C(=O)[C@@H]1CCCN1C(=O)N1CCCN1C(=O)[C@@H]1CCCN1C(=O)N1CCCN1C(=O)[C@@H]1CCCN1C(=O)N1CCCN1C(=O)[C@@H]1CCCN1C(=O)N1CCCN1C(=O)[C@@H]1CCCN1C(=O)N1CCCN1C(=O)[C@@H]1CCCN1	inactive	28.6%	14.8%	14.8%	-2.53%	38.4%	0.967%	4.07%										
CC(C)(C)OC(=O)[C@@H]1CCCN1C(=O)N1CCCN1C(=O)[C@@H]1CCCN1C(=O)N1CCCN1C(=O)[C@@H]1CCCN1C(=O)N1CCCN1C(=O)[C@@H]1CCCN1C(=O)N1CCCN1C(=O)[C@@H]1CCCN1C(=O)N1CCCN1C(=O)[C@@H]1CCCN1C(=O)N1CCCN1C(=O)[C@@H]1CCCN1C(=O)N1CCCN1C(=O)[C@@H]1CCCN1C(=O)N1CCCN1.Cl									0%	-0.271%	0.181%	0%	-0.361%	0%	-0.903%	-0.181%	-0.181%	Dose-dependent effect
CC(C)(C)OC(=O)[C@@H]1CCCN1C(=O)N1CCCN1C(=O)[C@@H]1CCCN1C(=O)N1CCCN1C(=O)[C@@H]1CCCN1C(=O)N1CCCN1C(=O)[C@@H]1CCCN1C(=O)N1CCCN1C(=O)[C@@H]1CCCN1C(=O)N1CCCN1C(=O)[C@@H]1CCCN1C(=O)N1CCCN1C(=O)[C@@H]1CCCN1C(=O)N1CCCN1C(=O)[C@@H]1CCCN1C(=O)N1CCCN1 [listing 2 of 2 here]		20.7%	5.27%	5.27%	-8.18%	17.8%	-3.43%	2.92%										
CC(C)(C)OC(=O)N1CCC[C@H]1C(=O)N1CCCN1C(=O)N1CCC[C@H]1C(=O)N1CCCN1C(=O)N1CCC[C@H]1C(=O)N1CCCN1C(=O)N1CCC[C@H]1C(=O)N1CCCN1		28.3%	4.51%	4.51%	-4.17%	7.37%	-0.655%	3.56%	0.061%								0.723%	Dose-dependent effect
